This passage reports Activity, survival and inhibition results from ChEMBL document CHEMBL1212759, “Antifungal activity of colistin against mucorales species in vitro and in a murine model of Rhizopus oryzae pulmonary infection” (Antimicrob Agents Chemother, 2010).

The source made the active and inactive calls. The calls are words filed in the database; no cut-off is given here.

What all share (assay type): functional, organism-based
Assay [1] relates to Rhizopus arrhizus. In words: Fungicidal activity against Rhizopus oryzae 5799 at 2 ug/ml after 6 hrs by DiBAC staining. An outline of the steps:
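Spores were grown to mycelia in RPMI 1640 plus 0.15% Junlon, shaken 18 h at 37°C. Mycelia were pelleted and exposed 6 h at 37°C with shaking to colistin (two levels), amphotericin B 2 μg/ml, or drug-free medium. They were washed in MOPS pH 7, stained with DiBAC 2 μg/ml for 1 h in the dark at ambient temperature, and imaged by fluorescence microscopy with an FITC filter.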

The test system of assay [2] is Rhizopus arrhizus. In words: Antimicrobial activity against Rhizopus oryzae infected in BALB/c mouse pulmonary mucormycosis model assessed as effect on fungus-induced mortality rate at 80 mg/kg/day, ip after 10 days. In outline:
(§1)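 Female BALB/c mice (18–22 g) were immunosuppressed with cyclophosphamide 75 mg/kg i.p. and cortisone acetate 300 mg/kg s.c., then infected intranasally with ~3,500 R. oryzae spores. Colistimethate 40 mg/kg i.p. was given every 12 h for 5 days, starting 3 h post-infection; controls got saline. Groups of 10, run three times. Mortality was followed twice daily for 10 days; lung fungal burden by qPCR of rRNA gene, duplicate.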

Assay [3] concerns Rhizopus arrhizus. In words: Antimicrobial activity against Rhizopus oryzae infected in BALB/c mouse pulmonary mucormycosis model assessed as increase in survival rate at 5 mg/kg/day, itn after 10 days. In outline:
(§2)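 Female BALB/c mice were immunosuppressed with cyclophosphamide and cortisone acetate and infected intranasally with ~3,500 R. oryzae spores. As prophylaxis, intranasal colistimethate 2.5 mg/kg was given every 12 h for 5 days, starting 1 day before infection; on infection day it was given 3 h after spores. Groups of 10, run three times. Survival was followed over 10 days; lung burden by rRNA-gene qPCR.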

Assay [4] relates to Rhizopus arrhizus. In words: Antifungal activity against Rhizopus oryzae infected in BALB/c mouse pulmonary mucormycosis model assessed as decrease in fungal burden at 80 mg/kg/day, ip by RT-qPCR analysis. An outline of the steps:
as §1
In general terms: Real-time PCR tracks product formation cycle by cycle.

Assay [5] concerns Rhizopus arrhizus. The assay can be described thus: Antifungal activity against Rhizopus oryzae infected in BALB/c mouse pulmonary mucormycosis model assessed as decrease in fungal burden at 5 mg/kg/day, itn by RT-qPCR analysis. An outline of the steps:
as §2

As to `C[C@@H]1[C@H](O)[C@@H](C)/C=C/C=C/C=C/C=C/C=C/C=C/C=C/[C@H](O[C@@H]2O[C@H](C)[C@@H](O)[C@H](N)[C@@H]2O)C[C@@H]2O[C@](O)(C[C@@H](O)C[C@@H](O)[C@H](O)CC[C@@H](O)C[C@@H](O)CC(=O)O[C@H]1C)C[C@H](O)[C@H]2C(=O)O`, the result in assay [1] was Active.
Take COLISTIMETHATE: in assay [2], the outcome was inactive. In addition, the survival in assay [3] is 61%. The inhibition entry in assay [4] is “inactive”. Also, the inhibition entry in assay [5] is “Active”.
